Results from ChEMBL document CHEMBL3414564, “3'-functionalized adamantyl cannabinoid receptor probes” (J Med Chem, 2015).
Calls of active or inactive are those of the source. The calls are words filed in the database; no cut-off is given here.

Columns and labels:
[1] = molecular target: T1, Cannabinoid receptor 1 (Rattus norvegicus, UniProt P20272); experiment: Displacement of [3H]CP-55,940 from CB1 receptor in rat brain membranes; assay type: cell membranes, Membrane
Procedure, shortened: (§1)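 Competition binding against [3H]CP-55,940 on rat brain membranes (CB1) or on membranes of HEK293 cells expressing mouse or human CB2. IC50 by nonlinear regression, converted to Ki. For isothiocyanates the value is an apparent Ki (Ki*), which depends on pretreatment time. Triplicate points; mean of three independent experiments.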

[2] = molecular target: Cannabinoid receptor 2 (Mus musculus, UniProt P47936); experiment: Displacement of [3H]CP-55,940 from mouse CB2 receptor expressed in HEK293 cell membranes; procedure, shortened: as §1
Chain of Cannabinoid receptor 2 (Mus musculus, UniProt P47936) (P47936 whole entry): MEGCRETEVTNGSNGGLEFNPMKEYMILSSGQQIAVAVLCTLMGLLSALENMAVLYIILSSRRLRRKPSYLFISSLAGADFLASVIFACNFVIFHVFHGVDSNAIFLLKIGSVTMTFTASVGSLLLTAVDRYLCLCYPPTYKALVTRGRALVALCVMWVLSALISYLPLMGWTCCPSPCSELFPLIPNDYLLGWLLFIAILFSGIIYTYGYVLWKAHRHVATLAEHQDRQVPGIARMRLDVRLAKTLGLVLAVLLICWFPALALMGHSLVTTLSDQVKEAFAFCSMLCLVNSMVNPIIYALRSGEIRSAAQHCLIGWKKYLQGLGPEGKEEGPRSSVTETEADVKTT

[3] = molecular target: T2, Cannabinoid receptor 2 (Homo sapiens, UniProt P34972); experiment: Displacement of [3H]CP-55,940 from human CB2 receptor expressed in HEK293 cell membranes; procedure, shortened: as §1
T2 sequence (P34972 whole entry): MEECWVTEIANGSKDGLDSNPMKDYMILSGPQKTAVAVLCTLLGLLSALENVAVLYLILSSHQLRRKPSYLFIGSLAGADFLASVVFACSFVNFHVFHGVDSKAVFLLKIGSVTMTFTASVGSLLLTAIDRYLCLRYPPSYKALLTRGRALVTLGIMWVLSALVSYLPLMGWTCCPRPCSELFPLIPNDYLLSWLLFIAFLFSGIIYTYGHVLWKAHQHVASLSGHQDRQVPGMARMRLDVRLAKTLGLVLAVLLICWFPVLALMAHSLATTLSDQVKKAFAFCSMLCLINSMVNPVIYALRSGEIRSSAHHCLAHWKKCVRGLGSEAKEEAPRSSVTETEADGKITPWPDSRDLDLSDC

[4] = molecular target: T1, Cannabinoid receptor 1; experiment: Agonist activity at rat CB1 receptor expressed in HEK293 cells assessed as inhibition of forskolin-induced cAMP accumulation incubated for 60 mins
[5] = molecular target: Cannabinoid receptor 1 (Rattus norvegicus) (UniProt P20272); experiment: Agonist activity at rat CB1 receptor expressed in HEK293 cells assessed as inhibition of forskolin-induced cAMP accumulation incubated for 60 mins relative to 500 nM CP-55,940; assay type: functional, cell-based
Chain of Cannabinoid receptor 1 (Rattus norvegicus) (P20272 whole entry): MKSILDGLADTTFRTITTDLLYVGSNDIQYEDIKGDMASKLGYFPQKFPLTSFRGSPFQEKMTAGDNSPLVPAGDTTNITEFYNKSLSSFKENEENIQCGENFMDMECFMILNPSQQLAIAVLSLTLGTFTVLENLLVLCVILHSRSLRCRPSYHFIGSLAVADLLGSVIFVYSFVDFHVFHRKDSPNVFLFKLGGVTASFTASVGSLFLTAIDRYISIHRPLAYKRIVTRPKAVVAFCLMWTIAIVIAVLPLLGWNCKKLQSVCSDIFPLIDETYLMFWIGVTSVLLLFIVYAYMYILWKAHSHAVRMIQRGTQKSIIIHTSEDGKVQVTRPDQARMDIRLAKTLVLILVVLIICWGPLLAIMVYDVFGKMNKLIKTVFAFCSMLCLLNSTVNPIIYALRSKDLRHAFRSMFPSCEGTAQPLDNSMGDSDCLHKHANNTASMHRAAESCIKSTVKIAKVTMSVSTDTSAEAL

[6] = molecular target: T2, Cannabinoid receptor 2; experiment: Inverse agonist activity at human CB2 receptor expressed in HEK293 cells assessed as inhibition of forskolin-induced cAMP accumulation incubated for 60 mins; assay type: functional, cell-based
Procedure, shortened: (§2)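 Forskolin-stimulated cAMP in HEK293 cells stably expressing rCB1 or hCB2, detached non-enzymatically and washed in HBSS, 1000–1500 cells/well. Compound series given in stimulation buffer with 2 μM forskolin (final), 30 min at room temperature. Eu-cAMP tracer and anti-cAMP TR-FRET detection reagents were then added for 60 min at room temperature. EC50 by nonlinear regression; two independent experiments in triplicate.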

[7] = molecular target: T2, Cannabinoid receptor 2; experiment: Inverse agonist activity at human CB2 receptor expressed in HEK293 cells assessed as inhibition of forskolin-induced cAMP accumulation incubated for 60 mins relative to 500 nM CP-55,940; assay type: functional, cell-based
[8] = molecular target: Cannabinoid receptor 1 (Rattus norvegicus) (UniProt P20272); experiment: Covalent binding affinity to CB1 receptor in rat brain membranes assessed as covalent labeling at 10 times Ki level incubated for 30 mins at 37 degC followed by UV irradiation by [3H]CP-55,940 radioligand binding assay; assay type: cell membranes; conditions: Membrane
Procedure, shortened: (§3)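 Membranes were incubated with azido ligand at 10× its Ki for 30 min at 37 °C with gentle agitation, then given UV at 254 nm for 1 min. They were washed twice with 1% BSA in TME and once with TME, and pelleted. A blank membrane sample was run in parallel. Bmax came from [3H]CP-55,940 saturation binding at 0.5–23.8 nM with 25 μg protein, 1 h at 30 °C. Nonspecific binding was taken with 4 μM unlabeled CP-55,940. Labeling % = (Bmax control − Bmax ligand)/Bmax control × 100.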

[9] = molecular target: T2, Cannabinoid receptor 2; experiment: Covalent binding affinity to human CB2 receptor expressed in HEK293 cell membranes assessed as covalent labeling at 10 times Ki level incubated for 30 mins at 37 degC followed by UV irradiation by [3H]CP-55,940 radioligand binding assay; procedure, shortened: as §3
[10] = molecular target: T2, Cannabinoid receptor 2; experiment: Activity at human CB2 receptor expressed in HEK293 cells assessed as inhibition of forskolin-induced cAMP accumulation up to 3 uM incubated for 60 mins; assay type: functional, cell-based; procedure, shortened: as §2
[11] = molecular target: T1, Cannabinoid receptor 1; experiment: Displacement of [3H]CP-55,940 from CB1 receptor in rat brain membranes incubated for 15 mins; assay type: cell membranes, Membrane
Procedure, shortened: (§4)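 Competition binding on rat brain membranes (CB1) against [3H]CP-55,940. Membranes were pretreated with the covalently reacting isothiocyanate ligand for the stated time (15, 30, 60 or 90 min) before the binding step. IC50 came from nonlinear regression and was converted to Ki. Values are reported as a time-dependent apparent Ki (Ki*).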

[12] = molecular target: T1, Cannabinoid receptor 1; experiment: Displacement of [3H]CP-55,940 from CB1 receptor in rat brain membranes incubated for 30 mins; assay type: cell membranes, Membrane; procedure, shortened: as §4
[13] = molecular target: T1, Cannabinoid receptor 1; experiment: Displacement of [3H]CP-55,940 from CB1 receptor in rat brain membranes incubated for 60 mins; assay type: cell membranes, Membrane; procedure, shortened: as §4
[14] = molecular target: T1, Cannabinoid receptor 1; experiment: Displacement of [3H]CP-55,940 from CB1 receptor in rat brain membranes incubated for 90 mins; assay type: cell membranes, Membrane; procedure, shortened: as §4
[15] = molecular target: Cannabinoid receptor 1 (Rattus norvegicus) (UniProt P20272); experiment: Irreversible binding affinity to CB1 receptor in rat brain membranes assessed as receptor occupancy at 10 times Ki level incubated for 15 mins by [3H]CP-55,940 radioligand binding assay; assay type: cell membranes; conditions: Membrane
Procedure, shortened: (§5)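 Rat brain CB1 membranes were pretreated with isothiocyanate ligand at 10× its Ki at 37 °C for 15, 30 or 60 min. The control was 60 min without ligand. Unbound ligand was removed by BSA/TME washes and centrifugation. Bmax came from [3H]CP-55,940 saturation binding at 0.5–23.8 nM, 25 μg protein, 1 h at 30 °C, with 4 μM unlabeled CP-55,940 for nonspecific binding. Irreversible occupancy = percent Bmax reduction.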

[16] = molecular target: Cannabinoid receptor 1 (Rattus norvegicus) (UniProt P20272); experiment: Irreversible binding affinity to CB1 receptor in rat brain membranes assessed as receptor occupancy at 10 times Ki level incubated for 30 mins by [3H]CP-55,940 radioligand binding assay; assay type: cell membranes; conditions: Membrane; procedure, shortened: as §5
[17] = molecular target: Cannabinoid receptor 1 (Rattus norvegicus) (UniProt P20272); experiment: Binding affinity to CB1 receptor in rat brain membranes assessed as receptor occupancy at 10 times Ki level incubated for 60 mins by [3H]CP-55,940 radioligand binding assay; assay type: cell membranes; conditions: Membrane; procedure, shortened: as §5

T1 sequence (P20272 whole entry): as above

Structure (SMILES) | Ki ([1]; read-out: Ki) [nM] | Ki ([2]; read-out: Ki) [nM] | Ki ([3]; read-out: Ki) [nM] | EC50 [4] [nM] | Emax [5] [%] | EC50 [6] [nM] | Emax [7] [%] | Activity [8] | Activity [9] | Activity [10] | other results
COC(=O)N[C@]12CC3CC(C1)C[C@](c1cc(O)c4c(c1)OC(C)(C)[C@@H]1CC[C@@H](O)C[C@@H]41)(C3)C2 | 29.1 | 2.1 | 8.4 | 1.6 | 71 | 15.8 | -74 | – | – | – | –
CC1(C)Oc2cc([C@]34CC5CC(C[C@@](CN=C=S)(C5)C3)C4)cc(O)c2[C@@H]2C[C@H](O)CC[C@H]21 | – | – | – | 0.8 | 94 | > 400 | -91 | 63% | 74% | – | Ki ([1]; read-out: Ki(app)): 3 nM; Ki ([2]; read-out: Ki(app)): 34.6 nM; Ki ([3]; read-out: Ki(app)): 10.3 nM
CC1(C)Oc2cc([C@]34CC5CC(C[C@@](N)(C5)C3)C4)cc(O)c2[C@@H]2C[C@H](O)CC[C@H]21 | > 1000 | > 1000 | > 1000 | – | – | – | – | – | – | – | –
CC1(C)Oc2cc([C@]34CC5CC(C[C@@](N=[N+]=[N-])(C5)C3)C4)cc(O)c2[C@@H]2C[C@H](O)CC[C@H]21 | 18.6 | 38.4 | 24.8 | 4.4 | 73 | – | – | 61% | 26% | inactive | –
CC1(C)Oc2cc([C@]34CC5CC(C[C@@](CN=[N+]=[N-])(C5)C3)C4)cc(O)c2[C@@H]2C[C@H](O)CC[C@H]21 | 4.4 | 26.4 | 9.6 | 2.4 | 45 | – | – | 67% | 60% | inactive | –
CC1(C)Oc2cc([C@]34CC5CC(C[C@@](N=C=S)(C5)C3)C4)cc(O)c2[C@@H]2C[C@H](O)CC[C@H]21 | – | – | – | 12 | 68 | – | – | 54% | 25% | inactive | Ki ([1]; read-out: Ki(app)): 35.4 nM; Ki ([2]; read-out: Ki(app)): 31.7 nM; Ki ([3]; read-out: Ki(app)): 13.1 nM; Ki [11]: 96 nM; Ki [12]: 58.6 nM; Ki [13]: 35.4 nM; Ki [14]: 35.7 nM; Activity [15]: 26%; Activity [16]: 54%; Activity [17]: Active
CC1(C)Oc2cc([C@]34CC5CC(C[C@@](C(=O)O)(C5)C3)C4)cc(O)c2[C@@H]2C[C@H](O)CC[C@H]21 | > 1000 | > 1000 | > 1000 | – | – | – | – | – | – | – | –
CC1(C)Oc2cc([C@]34CC5CC(C[C@@](CC#N)(C5)C3)C4)cc(O)c2[C@@H]2C[C@H](O)CC[C@H]21 | 2.6 | 4.4 | 4.6 | 5.4 | 78 | 83.1 | -78 | inactive | inactive | – | –
CC1(C)Oc2cc([C@]34CC5CC(C[C@@](C#N)(C5)C3)C4)cc(O)c2[C@@H]2C[C@H](O)CC[C@H]21 | 45.8 | 2.8 | 4.2 | 95.2 | 82 | 90.7 | -93 | – | – | – | –
CC1(C)Oc2cc(C34CC5CC(CC(C5)C3)C4)cc(O)c2[C@@H]2C[C@H](O)CC[C@H]21 | – | – | – | 2.7 | 69 | – | – | – | – | inactive | –
CC1(C)Oc2cc([C@]34CC5CC(C[C@@](C(N)=O)(C5)C3)C4)cc(O)c2[C@@H]2C[C@H](O)CC[C@H]21 | 297 | 947 | 337 | – | – | – | – | – | – | – | –
CC1(C)Oc2cc([C@]34CC5CC(C[C@@](CN)(C5)C3)C4)cc(O)c2[C@@H]2C[C@H](O)CC[C@H]21 | > 1000 | > 1000 | > 1000 | – | – | – | – | – | – | – | –
